Experimental data published in ChEMBL document CHEMBL1129793, “Quantitative structure-activity relationships for the in vitro antimycobacterial activity of pyrazinoic acid esters” (J Med Chem, 1996).

Test system: Mycobacterium avium
Test: In vitro activity against Mycobacterium avium (ATCC 49601).
Format: functional
Conditions: not given
Summary of the method: (§1)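 Broth macrodilution MIC. Cultures were grown in modified Middlebrook 7H10 broth (agar and malachite green omitted) with 10% OADC and 0.05% Tween 80, shaken at 37 °C for 3 days, then diluted in 7H10 broth to 1 Klett unit/mL. Test agents were dissolved in water or DMSO and filter-sterilised, then serially diluted 2-fold in 7H10 broth at pH 5.8. Tubes were shaken at 37 °C for 7–10 days, with a drug-free control. MIC was the lowest concentration with no visible turbidity, expressed in mmol/L.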

Compared with `CC(C)(C)OC(=O)c1cnc(Cl)cn1`, `CCCCCCCCCC(C)OC(=O)c1cnc(Cl)cn1` (stereo unspecified) is lower in “Log 1/MMIC” value: 2.33 for the first, 1.291 for the second.

`CCCCCCCOC(=O)c1cnc(C)cn1` and `CCCCCCCCCCCC(C)OC(=O)c1cnc(Cl)cn1` (stereo unspecified) are within 0.2 log units of each other in “Log 1/MMIC” value: 0.868 for the first, 1.027 for the second.

Test system: Mycobacterium avium
Test: In vitro activity against Mycobacterium avium (MAC-101).
Format: functional
Conditions: not given
Summary of the method: as §1

Compared with `CC(C)(C)OC(=O)c1cnc(Cl)cn1`, `CCCCCCCCCC(C)OC(=O)c1cnc(Cl)cn1` (stereo unspecified) is higher in “Log 1/MMIC” value: 0.225 for the first, 1.291 for the second.

First: CCCCCCCOC(=O)c1cnc(C)cn1
Second: CCCCCCCCCCCC(C)OC(=O)c1cnc(Cl)cn1 (stereo unspecified)
The “Log 1/MMIC” value of the first is higher: 0.868 for the first, 0.124 for the second.

Test system: Mycobacterium tuberculosis
Test: In vitro activity against Mycobacterium tuberculosis (ATCC 35801)
Format: functional
Conditions: not given
Summary of the method: as §1

Going from `CCCCCC(CC)OC(=O)c1cnc(C)cn1` (stereo unspecified) to `CCCCCCC(C)OC(=O)c1cnc(F)cn1` (stereo unspecified), the “Log 1/MMIC” value falls from 2.7 to 1.803.

First: COC(=O)c1cnc(C)cn1
Second: CCCOC(=O)c1cnc(C)cn1
The “Log 1/MMIC” value of the first is lower: 1.279 for the first, 1.654 for the second.

Going from `CCCCCCOC(=O)c1cnc(F)cn1` to `CCCCCCCOC(=O)c1cnc(C)cn1`, the “Log 1/MMIC” value rises from 1.753 to 2.976.

Compared with `COC(=O)c1cnccn1`, `CC(C)COC(=O)c1cnccn1` is higher in “Log 1/MMIC” value: 0.936 for the first, 1.654 for the second.

First: CC(C)(C)OC(=O)c1cnc(Cl)cn1
Second: CCCCCCCCCC(C)OC(=O)c1cnc(Cl)cn1 (stereo unspecified)
The “Log 1/MMIC” value of the first is lower: 2.031 for the first, 3.398 for the second.

For `CCCCCCCCCCCC(C)OC(=O)c1cnc(Cl)cn1` (stereo unspecified), the “Log 1/MMIC” value was 2.834.

Test system: not listed separately
Test: T1/2 in equine serum
Format: ADME, organism-based, Equus caballus
Conditions: horse
Summary of the method: (§2)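 Ester from a 1 mg/mL stock was mixed with 5% aqueous equine serum in 0.01 M KH2PO4, pH 7.2. Remaining ester was measured by isocratic reverse-phase HPLC (80% acetonitrile/20% 0.1 M sodium acetate, pH 5.0), with UV detection at 265 nm against a standard curve. Half-life is the time to 50% conversion to the acid.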

Going from `CC(C)(C)OC(=O)c1cnc(Cl)cn1` to `CCCCCCCCCC(C)OC(=O)c1cnc(Cl)cn1` (stereo unspecified), the half-life falls from 1200 min to 29.6 min (41-fold).

Going from `CCCCCCCOC(=O)c1cnc(C)cn1` to `CCCCCCCCCCCC(C)OC(=O)c1cnc(Cl)cn1` (stereo unspecified), the half-life rises from 3.2 min to 50 min (16-fold).

Test system: not listed separately
Test: t1/2 (min) in equine serum
Format: ADME, organism-based, Equus caballus
Conditions: horse
Summary of the method: as §2, with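 “7.2. Aliquots were taken at 0, 5, 10, 15, 30, 60 and 120 min and quenched with an equal volume of acetonitrile, then filtered.” for “7.2.”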

Compared with `CCC(C)OC(=O)c1cnccn1` (stereo unspecified), `CC(C)COC(=O)c1cnccn1` is 5-fold higher in half-life: 41.1 min for the first, 207 min for the second.

Compared with `CCCCCC(CC)OC(=O)c1cnc(C)cn1` (stereo unspecified), `CCCCCCC(C)OC(=O)c1cnc(F)cn1` (stereo unspecified) is 6.9-fold higher in half-life: 1 min for the first, 6.9 min for the second.

Going from `COC(=O)c1cnc(C)cn1` to `COC(=O)c1cnc(F)cn1`, the half-life falls from 1200 min to 222 min (5.4-fold).

Going from `CCCOC(=O)c1cnc(C)cn1` to `CCCCCCOC(=O)c1cnc(F)cn1`, the half-life falls from 124 min to 2.8 min (44-fold).

First: COC(=O)c1cnc(OC)cn1
Second: COC(=O)c1cnccn1
The half-life of the first is 1.6-fold lower: 300 min for the first, 470 min for the second.

For `O=C(OCc1ccccc1)c1cnccn1`, the half-life was 4.3 min.

Test system: Mycobacterium kansasii
Test: In vitro activity against Mycobacterium kansasii (SWK)
Format: functional
Conditions: not given
Summary of the method: as §1

`CCC(C)OC(=O)c1cnccn1` (stereo unspecified) and `CC(C)COC(=O)c1cnccn1` are the same in “Log 1/MMIC” value: 1.052 for the first, 1.052 for the second.

Compared with `CCCCCC(CC)OC(=O)c1cnc(C)cn1` (stereo unspecified), `CCCCCCC(C)OC(=O)c1cnc(F)cn1` (stereo unspecified) is higher in “Log 1/MMIC” value: 1.796 for the first, 3.928 for the second.

Going from `COC(=O)c1cnc(C)cn1` to `COC(=O)c1cnc(F)cn1`, the “Log 1/MMIC” value rises from 0.677 to 1.29.

`CCCOC(=O)c1cnc(C)cn1` and `CCCCCCOC(=O)c1cnc(F)cn1` are within 0.2 log units of each other in “Log 1/MMIC” value: 1.353 for the first, 1.452 for the second.

`COC(=O)c1cnc(OC)cn1` and `COC(=O)c1cnccn1` are within 0.2 log units of each other in “Log 1/MMIC” value: 0.42 for the first, 0.334 for the second.

With `O=C(OCc1ccccc1)c1cnccn1` the “Log 1/MMIC” value was 2.331.

Test system: Mycobacterium avium
Test: In vitro activity against Mycobacterium avium (ATCC49601)
Format: functional
Conditions: not given
Summary of the method: as §1

Going from `CCC(C)OC(=O)c1cnccn1` (stereo unspecified) to `CC(C)COC(=O)c1cnccn1`, the “Log 1/MMIC” value rises from -0.755 to -0.152.

`CCCCCC(CC)OC(=O)c1cnc(C)cn1` (stereo unspecified) and `CCCCCCC(C)OC(=O)c1cnc(F)cn1` (stereo unspecified) are within 0.2 log units of each other in “Log 1/MMIC” value: 0.592 for the first, 0.599 for the second.

Compared with `COC(=O)c1cnc(C)cn1`, `COC(=O)c1cnc(F)cn1` is higher in “Log 1/MMIC” value: -0.226 for the first, 0.387 for the second.

`CCCOC(=O)c1cnc(C)cn1` and `CCCCCCOC(=O)c1cnc(F)cn1` are within 0.2 log units of each other in “Log 1/MMIC” value: 0.45 for the first, 0.548 for the second.

`COC(=O)c1cnc(OC)cn1` and `COC(=O)c1cnccn1` are within 0.2 log units of each other in “Log 1/MMIC” value: -0.183 for the first, -0.268 for the second.

In the case of `O=C(OCc1ccccc1)c1cnccn1`, the “Log 1/MMIC” value is reported as 0.525.

Test system: not listed separately
Test: Partition coefficient (logP)
Format: physicochemical
Conditions: octanol/water

`CCC(C)OC(=O)c1cnccn1` (stereo unspecified) and `CC(C)COC(=O)c1cnccn1` are within 0.2 log units of each other in logP: 1.05 for the first, 1.07 for the second.

Compared with `CCCCCC(CC)OC(=O)c1cnc(C)cn1` (stereo unspecified), `CCCCCCC(C)OC(=O)c1cnc(F)cn1` (stereo unspecified) is lower in logP: 3.72 for the first, 3.23 for the second.

`COC(=O)c1cnc(C)cn1` and `COC(=O)c1cnc(F)cn1` are within 0.2 log units of each other in logP: 0.15 for the first, 0.27 for the second.

Compared with `CCCOC(=O)c1cnc(C)cn1`, `CCCCCCCOC(=O)c1cnc(C)cn1` is higher in logP: 1.15 for the first, 3.35 for the second.

Compared with `COC(=O)c1cnc(OC)cn1`, `CC(C)(C)OC(=O)c1cnc(Cl)cn1` is higher in logP: 0.74 for the first, 1.7 for the second.

Going from `CCCCCCOC(=O)c1cnc(F)cn1` to `CCCCCCCCCC(C)OC(=O)c1cnc(Cl)cn1` (stereo unspecified), the logP rises from 2.96 to 5.25.

First: O=C(OCc1ccccc1)c1cnccn1
Second: CCCCCCCCCCCC(C)OC(=O)c1cnc(Cl)cn1 (stereo unspecified)
The logP of the first is lower: 1.49 for the first, 6.25 for the second.

Test system: Mycobacterium tuberculosis
Test: In vitro activity against Mycobacterium tuberculosis (ATCC 27294)
Format: functional
Conditions: not given
Summary of the method: as §1

First: CCC(C)OC(=O)c1cnccn1 (stereo unspecified)
Second: CC(C)COC(=O)c1cnccn1
The “Log 1/MMIC” value of the first is lower: 1.353 for the first, 1.955 for the second.

First: CCCCCC(CC)OC(=O)c1cnc(C)cn1 (stereo unspecified)
Second: CCCCCCC(C)OC(=O)c1cnc(F)cn1 (stereo unspecified)
The “Log 1/MMIC” value of the first is lower: 1.194 for the first, 2.104 for the second.

Compared with `COC(=O)c1cnc(C)cn1`, `COC(=O)c1cnc(F)cn1` is higher in “Log 1/MMIC” value: 0.978 for the first, 1.591 for the second.

First: CCCOC(=O)c1cnc(C)cn1
Second: CCCCCCCOC(=O)c1cnc(C)cn1
The “Log 1/MMIC” value of the first is lower: 1.955 for the first, 2.675 for the second.

First: COC(=O)c1cnccn1
Second: CC(C)(C)OC(=O)c1cnc(Cl)cn1
The “Log 1/MMIC” value of the first is lower: 1.237 for the first, 1.73 for the second.

Compared with `CCCCCCCCCC(C)OC(=O)c1cnc(Cl)cn1` (stereo unspecified), `CCCCCCCCCCCC(C)OC(=O)c1cnc(Cl)cn1` (stereo unspecified) is lower in “Log 1/MMIC” value: 3.087 for the first, 2.232 for the second.

Test system: Mycobacterium tuberculosis
Test: In vitro activity against Mycobacterium tuberculosis (ATCC 35828)
Format: functional
Conditions: not given
Summary of the method: as §1

First: CCCCCC(CC)OC(=O)c1cnc(C)cn1 (stereo unspecified)
Second: CCCCCCC(C)OC(=O)c1cnc(F)cn1 (stereo unspecified)
The “Log 1/MMIC” value of the first is lower: 1.495 for the first, 1.803 for the second.

Compared with `COC(=O)c1cnc(C)cn1`, `CCCCCCCOC(=O)c1cnc(C)cn1` is higher in “Log 1/MMIC” value: 0.978 for the first, 2.373 for the second.

Compared with `CC(C)(C)OC(=O)c1cnc(Cl)cn1`, `CCCCCCCCCC(C)OC(=O)c1cnc(Cl)cn1` (stereo unspecified) is higher in “Log 1/MMIC” value: 1.73 for the first, 2.495 for the second.

Compared with `CC(C)COC(=O)c1cnccn1`, `O=C(OCc1ccccc1)c1cnccn1` is higher in “Log 1/MMIC” value: 1.654 for the first, 2.03 for the second.

For `CCCCCCCCCCCC(C)OC(=O)c1cnc(Cl)cn1` (stereo unspecified), the “Log 1/MMIC” value was 2.834.

Test system: Mycobacterium avium
Test: In vitro activity against Mycobacterium avium (MAC-101)
Format: functional
Conditions: not given
Summary of the method: as §1

`CCC(C)OC(=O)c1cnccn1` (stereo unspecified) and `CC(C)COC(=O)c1cnccn1` are the same in “Log 1/MMIC” value: -0.152 for the first, -0.152 for the second.

Going from `CCCCCC(CC)OC(=O)c1cnc(C)cn1` (stereo unspecified) to `CCCCCCC(C)OC(=O)c1cnc(F)cn1` (stereo unspecified), the “Log 1/MMIC” value rises from 0.592 to 0.9.

Compared with `COC(=O)c1cnc(C)cn1`, `COC(=O)c1cnc(F)cn1` is higher in “Log 1/MMIC” value: -0.226 for the first, 0.387 for the second.

`CCCOC(=O)c1cnc(C)cn1` and `CCCCCCOC(=O)c1cnc(F)cn1` are within 0.2 log units of each other in “Log 1/MMIC” value: 0.45 for the first, 0.548 for the second.

`COC(=O)c1cnc(OC)cn1` and `COC(=O)c1cnccn1` are within 0.2 log units of each other in “Log 1/MMIC” value: -0.183 for the first, -0.268 for the second.

With `O=C(OCc1ccccc1)c1cnccn1` the “Log 1/MMIC” value was 0.525.

Test system: Mycobacterium kansasii
Test: in vitro activity against Mycobacterium kansasii (SWK).
Format: functional
Conditions: not given
Summary of the method: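 M. kansasii clinical isolate SWK was grown 3 days at 37 °C with shaking in modified Middlebrook 7H10 broth with 10% OADC and 0.05% Tween 80, then diluted. It was tested in serial 2-fold dilutions in 7H10 broth at pH 5.8, shaken at 37 °C for 7–10 days, with a drug-free control. MIC was the lowest concentration giving no visible turbidity, expressed in mmol/L.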

Compared with `CC(C)(C)OC(=O)c1cnc(Cl)cn1`, `CCCCCCCCCC(C)OC(=O)c1cnc(Cl)cn1` (stereo unspecified) is higher in “Log 1/MMIC” value: 2.633 for the first, 3.097 for the second.

Compared with `CCCCCCCOC(=O)c1cnc(C)cn1`, `CCCCCCCCCCCC(C)OC(=O)c1cnc(Cl)cn1` (stereo unspecified) is higher in “Log 1/MMIC” value: 1.771 for the first, 3.754 for the second.
